This is a sample that favours compounds with a hit; in the whole collection about 1.8% have one here.
Runt-CBFb FRET: inhibitors of human RUNX1 Runt domain binding to CBFb; Cerulean-Runt/Venus-CBFb FRET ratio 530/480, 1 h; inhibition, % at 20 µM; Q01196+Q13951; AID 1496; 0.46% of 220,000 active;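 active = inhibition over about 50% at 20 µM in the single-dose screen, limit read from the data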
Target sequence (Q01196 whole entry, looked up, the tested form may be a part): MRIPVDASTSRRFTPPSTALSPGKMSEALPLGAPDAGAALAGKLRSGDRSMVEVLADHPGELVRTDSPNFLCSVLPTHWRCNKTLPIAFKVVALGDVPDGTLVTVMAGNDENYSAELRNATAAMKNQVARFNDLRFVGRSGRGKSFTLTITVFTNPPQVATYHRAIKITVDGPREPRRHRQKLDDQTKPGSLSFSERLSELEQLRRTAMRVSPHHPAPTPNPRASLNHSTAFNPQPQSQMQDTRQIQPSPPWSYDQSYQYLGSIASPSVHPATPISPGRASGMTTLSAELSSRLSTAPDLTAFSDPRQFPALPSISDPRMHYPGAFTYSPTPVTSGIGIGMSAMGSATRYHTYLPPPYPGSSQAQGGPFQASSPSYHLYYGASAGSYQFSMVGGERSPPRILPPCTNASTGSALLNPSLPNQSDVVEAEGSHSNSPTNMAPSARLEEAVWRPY
Target sequence (Q13951 whole entry, looked up, the tested form may be a part): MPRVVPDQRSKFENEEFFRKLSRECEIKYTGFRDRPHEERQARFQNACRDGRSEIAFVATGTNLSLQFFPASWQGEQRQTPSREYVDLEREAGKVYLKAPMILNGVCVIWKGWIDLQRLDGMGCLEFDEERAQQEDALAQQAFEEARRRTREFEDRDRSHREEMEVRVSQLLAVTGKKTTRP
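Doses: 20 µM compound in 1% DMSO | Material: Cerulean-labeled Runt domain protein | Amount: Each fluorescent fusion protein 100 nM | Schedule: Two 1 h room-temperature incubations shielded from light | Measured by: FRET fluorescence | Evaluation: Loss of energy transfer signal | Controls: Unlabeled CBFb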
Runt-SMMHC FRET: Runt domain-CBFb-SMMHC interaction inhibition; Q01196+Q13951; Cerulean-Runt/Venus-CBFb-SMMHC FRET ratio 530/480, 1 h; inhibition, % at 20 µM; 0.74% of 220,000 active;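 active = mean inhibition across duplicate retests at 20 µM reaching about 50%, limit read from the data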;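 also: inhibitors lower the FRET ratio by blocking Runt binding to CBFb-SMMHC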
RanGTP-Impb inh: inhibitors of RanGTP-importin-beta interaction, primary screen, biochemical, FRET, CFP-Ran, YFP-importin-beta, homogeneous. cell-free CFP-Ran/YFP-importin-beta FRET ratio. inhibition, % (test concentration not listed). 1.1% of 300,000 active. AID 2216;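 active = more than half of the replicate wells show a fall in the fluorescence ratio signal beyond about 16%, limit read from the data, passing the limit was not always enough; inconclusive = exactly half of the replicate wells pass the set limit; inactive = fewer than half of replicates pass the limit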
Hck-Nef inh: blocks Nef-activated human Hck kinase; Recombinant Hck-YEEI plus Nef, Z-Lyte FRET kinase assay; inhibition, % at 20 µM; 0.68% of 220,000 active; AID 463187;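 active = Hck-Nef kinase inhibition above about 50%, limit read from the data; inactive = inhibition below that limit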
Hits are given with their value; - = inactive; ? = inconclusive; . = no result shown; + = active, no number.

SMILES | Runt-CBFb FRET | Runt-SMMHC FRET | RanGTP-Impb inh | Hck-Nef inh
Cc1cccc2cc3c(NC(=O)C(C)(C)C)nn(CC(C)C)c3nc12 | . | . | 80 | .
COc1ccc(-c2ccc(-c3noc(-c4ccccc4)n3)c(OC)n2)cc1 | - | - | 30 | -
CCOC(=O)N1CCN(CC(O)COc2ccc(C)cc2C(C)(C)C)CC1 (stereo unspecified) | - | - | - | -
CC1CCN(c2nc3ccccc3nc2C(C#N)C(=O)NC2CCCCC2)CC1 (stereo unspecified) | - | - | 50 | .
Cc1cc(C)c2c(N)c(-c3nc4ccccc4[nH]3)sc2n1 | - | - | 21 | -
COc1ccc(CCn2c(=N)c(C(=O)NC3CCCC3)cc3c(=O)n4ccccc4nc32)cc1OC | . | . | - | .
COC(=O)C1=CN(Cc2ccc(OC)c(OC)c2)C=C(C(=O)OC)C1c1ccc(F)cc1 | . | . | 17.7 | .
O=C(C1CCCCCC1)N1CC[C@@H](N2CCC(O)CC2)[C@H](O)C1 | . | . | 27.1 | .
O=C(Nc1cccc(C(F)(F)F)c1)c1ccc2nc(-c3ccco3)c(-c3ccco3)nc2c1 | - | - | 47 | -
COC(=O)C1=CN(CCCN2CCCC2=O)C=C(C(=O)OC)C1c1cccs1 | - | 86.8 | ? | -
CCOc1cc(NS(=O)(=O)c2ccc(NC(C)=O)cc2)c(OCC)cc1NC(=O)C(C)C | - | - | 18 | -
CCOc1ccccc1C1C(C#N)=C(N)Oc2cc(N)ccc21 (stereo unspecified) | - | 105 | 139 | -
CCn1c(=N)c(C(=O)OC)cc2c(=O)n3ccccc3nc21 | - | - | . | .
COc1cc2c(cc1OC)C1(Nc3c-2c(Cc2ccccc2)nn3-c2ccccc2)C(=O)Nc2ccccc21 (stereo unspecified) | - | - | 24 | -
CCN(c1ccccc1)S(=O)(=O)c1ccc(Cl)c(NC(=O)COC(=O)c2cc(O)c3ccccc3c2O)c1 | - | - | - | 80
CN(C)S(=O)(=O)c1cccc(NC(=O)CCCc2nc3ccccc3c(=O)[nH]2)c1 | . | . | - | .
CCN(CC)C1=CC2=CC(=C(C#N)C#N)CCC2CC1 (stereo unspecified) | - | 83 | . | -
Brc1ccc(CSc2nnc(-c3cccnc3)o2)cc1 | - | - | - | 51
COC(=O)C1=CN(Cc2ccc(OC)c(OC)c2)C=C(C(=O)OC)C1c1cccc(OC)c1OC | . | . | 72.6 | .
O=C(N/N=C/c1cccc(F)c1)c1c(O)c2c([nH]c1=O)CCCC2 | - | - | - | -
CCOc1cc(NS(=O)(=O)c2ccc(Cl)cc2)c(OCC)cc1NC(=O)CC(C)C | - | - | ? | -
C=C(C)Cc1c(C)c(C#N)c2nc3ccccc3n2c1NCCCN(C)C | - | - | 38.1 | -
Cc1cccn2c(=O)c3cc(C(=O)NC4CCCCC4)n(C)c3nc12 | . | . | - | .
COc1ccccc1Nc1cc2cc(Br)ccc2c(=O)[nH]1 | . | . | 34 | .
COc1cc(/C=C(/C#N)c2nc3ccccc3[nH]2)ccc1OC(=O)c1ccco1 | - | - | 28 | -
SMILES | Runt-CBFb FRET | Runt-SMMHC FRET | RanGTP-Impb inh | Hck-Nef inh
COc1ccc(-c2[nH]c(-c3cccc(OC)c3)nc2SCC(=O)NCc2ccco2)cc1 | - | - | . | -
COc1ccc(NC(=O)C2CCC(CNS(=O)(=O)c3cccs3)CC2)cc1 (stereo unspecified) | - | - | - | -
Cc1cc(/C=C2\SC(=S)N(Cc3ccco3)C2=O)c(C)n1-c1cccnc1 | - | - | 21 | -
CN1CC=C2C(C#N)=C(N)C(C#N)(C#N)C(c3cccc(Cl)c3Cl)C2C1 (stereo unspecified) | - | 62.0 | 37.3 | -
CC1(c2nnc(-c3cccc(Cl)c3)o2)CC(c2ccc(OC(F)(F)F)cc2)=NO1 (stereo unspecified) | . | . | - | .
CC(=O)C(/C=N/c1ncc(C(F)(F)F)cc1Cl)=C(\C)O | - | - | 22 | -
COc1cc(CN2CCN(CC3CC3)CC2CCO)cc(OC)c1 (stereo unspecified) | . | . | - | .
CCOc1ccc(C2N(c3ccc(OC)cc3)C(=O)C3CCCN32)cc1OC (stereo unspecified) | - | - | - | -
CCNc1cc2oc(=O)c(CN3CCOCC3)c(C)c2cc1C | - | - | . | 82
COc1ccc(N2CC(C(=O)NC3CCSC3=O)CC2=O)cc1 (stereo unspecified) | . | . | - | .
O=Cc1cn(-c2ccccc2)nc1-c1cc2cc(O)ccc2oc1=O | 93.7 | 57.2 | 39.8 | 52.4
CC1CCN(C(=O)CSc2nc3ccccc3s2)CC1 | - | - | 28 | -
COc1ccc(-n2c(=O)cc(N3CCN(Cc4ccccc4)CC3)[nH]c2=O)cc1 | . | - | ? | -
CC(C)N(Cc1nccn1C)C(=O)c1cc(COc2ccc(F)cc2Cl)on1 | . | . | - | .
CC(C)Cn1nc(NS(=O)(=O)c2ccccc2)c2cc3ccccc3nc21 | - | - | - | -
COC(=O)C1=CN(Cc2cccs2)C=C(C(=O)OC)C1c1cccc(OC)c1OC | 93.2 | - | 71.1 | -
O=C(c1cnn(C(=O)c2cccc(S(=O)(=O)N3CCOCC3)c2)c1)c1cc(Cl)cc(Cl)c1O | - | - | - | -
COC(=O)c1n[nH]c2ccccc12 | - | - | 24 | -
Cc1ccsc1C(=O)OCC(=O)N(C)c1c(N)n(Cc2ccccc2)c(=O)[nH]c1=O | . | . | - | .
COCCCn1c(=O)c2sccc2n2c(CCCC(=O)NCc3cccc(OC)c3)nnc12 | . | . | - | .
CCN1CC=C2C(C#N)=C(N)C(C#N)(C#N)C(CCc3ccccc3)C2C1 (stereo unspecified) | 108.2 | - | . | -
Cc1ccc(-n2c(N)c(-c3nc4ccccc4n3C)sc2=S)cc1 | - | - | 27.9 | -
Oc1c(C=Nc2cccnc2)sc2ccccc12 | - | 63 | 22 | -
COC(=O)C1=C(C)NC(=O)/C1=C\N(C)C | - | - | - | -
CCCCCCc1cc2cc(C(N)=O)c(=N)oc2cc1O | - | 59.0 | 168.1 | 72.4
SMILES | Runt-CBFb FRET | Runt-SMMHC FRET | RanGTP-Impb inh | Hck-Nef inh
CC(C(=O)NCc1cccc(Cl)c1)N1C(=O)c2ccccc2C1=O (stereo unspecified) | . | . | - | .
COc1ccc(Sc2ccc(/C=C3\C(=O)NN(c4ccccc4)C3=O)o2)cc1 | - | - | - | -
COc1cc(/C=N/NC(=O)c2cc(-c3c(C)nn(-c4ccccc4)c3C)n[nH]2)ccc1O | - | - | - | -
O=C(CN(CCc1ccccc1)S(=O)(=O)c1ccc(Cl)cc1)N/N=C/c1ccccc1C(=O)O | - | - | 20.4 | -
FC(F)(F)c1cc(-c2cccs2)nc2cc(-c3ccccc3)nn12 | - | - | 46 | -
CCC1C/C(=C/c2ccco2)C(=O)/C(=C/c2ccco2)C1 (stereo unspecified) | - | - | . | 61.5
COc1cc(C2CC(c3cccnc3)=NN2c2ccc(F)cc2)cc(OC)c1OC (stereo unspecified) | - | 87 | . | -
Cc1ccc(NC(=S)NCc2ccc3[nH]c4c(c3c2)CCCC4)cc1 | - | - | - | -
NC1=NC(c2cccc(Cl)c2)N(CCc2ccc(F)cc2)C(N)=N1 (stereo unspecified) | . | . | - | .
COc1ccc(C(=O)Nc2ccccc2C(=O)NCCN2CCOCC2)cc1OC | . | . | - | .
CCCn1c(-c2cccs2)nc2nc3ccccc3nc21 | - | 131 | - | -
Cn1c2ccccc2c(=O)c2cc(C#Cc3ccsc3)ccc21 | . | . | 73 | .
Cc1ccc(SC2=C(C(=O)O)CCCC2)cc1 | . | . | - | .
